Measurements of several laboratories.
Compare with care: the assays were run in different laboratories.
Target: Phosphatidylinositol 4-phosphate 3-kinase C2 domain-containing subunit beta (PIK3C2B, Homo sapiens, UniProt O00750)

C[C@@H](c1cccc(C#N)c1)n1cc(Cl)cc(C(N)=O)c1=N
remaining binding (cell-free assay; competition with immobilised ligand; 1 µM): 96%

COc1ncc2cc3ccccc3nc2c1C#N
remaining binding (cell-free assay; competition with immobilised ligand; 5 µM): 100%

N[C@@H]1CCN(c2nccc(-c3cnn4ncccc34)n2)C1
remaining binding (binding; 1 µM): 100%

c1cncc(-c2cccc(Nc3nccc(NC4CCCCC4)n3)c2)c1
remaining binding (binding; competition with immobilised ligand; 10 µM): 81%

O=C(c1ccc(Nc2nccc(-c3cc4ccccc4s3)n2)cc1)N1CCC(N2CCCC2)CC1
remaining binding (binding; competition with immobilised ligand; 1 µM): 99%

N#Cc1ccccc1CSc1nnc2c(n1)[nH]c1ccccc12
remaining binding (binding; competition with immobilised ligand; 10 µM): 95%

CN(C)c1nccc(-c2cnn3ncccc23)n1
remaining binding (binding; 1 µM): 100%

Cc1nccc(COC(=O)N2C[C@@H]3[C@@H](CNC(=O)c4ccc5[nH]nnc5c4)[C@@H]3C2)n1
remaining binding (cell-free assay; competition with immobilised ligand; 1 µM): 97%

COc1ccnn2ncc(-c3ccnc(N(C)C)n3)c12
remaining binding (binding; 1 µM): 100%

CCS(=O)(=O)c1cc2cc(C[C@@](O)(CC(C)(C)c3ccc(F)cc3C(N)=O)C(F)(F)F)[nH]c2cn1
remaining binding (cell-free assay; competition with immobilised ligand; 1 µM): 86%

COc1cnc(Nc2cccc(S(N)(=O)=O)c2)nc1N1CCN(c2ccccc2)CC1
remaining binding (binding; competition with immobilised ligand; 1 µM): 100%

C[C@@H]1CN(c2cc(-c3nn(C)c4ccc(OC5(C)CC5)cc34)ncn2)C[C@H](C)O1
remaining binding (cell-free assay; competition with immobilised ligand; 1 µM): 70%

CN(c1nccc(-c2cnn3ncccc23)n1)C1CC1
remaining binding (binding; 1 µM): 100%

O=C(N[C@H]1CCCCC/C=C\C2C[C@@]2(C(=O)O)NC(=O)[C@@H]2C[C@@H](Oc3ccncc3)CN2C1=O)OC1CCCC1 (stereo partly drawn)
remaining binding (binding; competition with immobilised ligand; 1 µM): 84%

F[C@@H]1CCN(c2nccc(-c3cnn4ncccc34)n2)C1
remaining binding (binding; 1 µM): 85%

O=C(c1ccc(Nc2ncc(Cl)c(-c3ccc(Cl)s3)n2)cc1)N1CCC(N2CCCC2)CC1
remaining binding (binding; competition with immobilised ligand; 1 µM): 98%

C=CC(=O)N1CCC(C(=O)NCC(=O)N2CCN(c3nc(-c4cnc(N)nc4C(F)F)nc(N4CCOCC4)n3)CC2)CC1
remaining binding (binding; competition with immobilised ligand; 1 µM): 21%

C[C@H](c1ccnc(Nc2nc3ccc(-c4cc(N(C)C)ncn4)cc3[nH]2)c1)N1CCN(C(=O)CC(F)(F)F)CC1
remaining binding (cell-free assay; competition with immobilised ligand; 0.1 µM): 97%

CN(C)c1nccc(-c2cnc3ncccn23)n1
remaining binding (binding; 1 µM): 57%

Nc1cnc(N2CCc3cc(S(=O)(=O)Nc4c(F)cc(Cl)cc4F)cc(N4CCCC4=O)c32)nc1
remaining binding (cell-free assay; competition with immobilised ligand; 1 µM): 83%

C[C@@H](c1ccc(-n2cnc3c(N)ncnc32)cc1)N1CCc2nn(C)c(Cc3ccccc3)c2C1=O
remaining binding (binding; competition with immobilised ligand; 0.1 µM): 87%

O=C(c1ccc(Nc2ncc(Cl)c(-c3cc4ccccc4s3)n2)cc1)N1CCC(N2CCCC2)CC1
remaining binding (binding; competition with immobilised ligand; 1 µM): 100%

c1cnn2ncc(-c3ccnc(N4CCC45COC5)n3)c2c1
remaining binding (binding; 1 µM): 82%

O=C(NCC1CCOCC1)c1n[nH]cc1NC(=O)c1c(F)cccc1F
remaining binding (binding; competition with immobilised ligand; 1 µM): 100%
